One may read the MIC99 as the lowest concentration that inhibits either 99% of growth or 99% of the strains tested, depending on the study. A word on the IC50: it is the concentration at which inhibition is half-maximal. As a reminder, the solubility is the dissolved amount per volume that the medium holds. Higher therefore signals much dissolved substance. For orientation: half-life means how long it takes for the measured level to halve.

≈ marks a conversion by molar mass, not a printed value. Calls of active or inactive are those of the source. The calls are words filed in the database; no cut-off is given here. Where only a bound is given, the exact number is not on record here.

The record followed here is ChEMBL document CHEMBL5620421, “2,6-Disubstituted 7-(naphthalen-2-ylmethyl)-7H-purines as a new class of potent antitubercular agents inhibiting DprE1” (Eur J Med Chem, 2023).

The subject of data set [1] is Mycobacterium tuberculosis. Description: Antitubercular activity against Mycobacterium tuberculosis CNCTC My 331/88 (H37Rv) assessed as inhibition of bacterial growth measured after 14 days of incubation by Sulas semisynthetic medium based assay. It is filed as functional. To be noted: 336 h, time 14 day. The method, boiled down:
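Micromethod MIC in Sula's semisynthetic medium. MIC is the lowest concentration inhibiting >99% of the mycobacterial population. Isoniazid was the standard drug.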

Data set [2] concerns Mycobacterium avium. Description: Antitubercular activity against Mycobacterium avium CNCTC My 330/88 assessed as inhibition of bacterial growth measured after 14 days of incubation by Sulas semisynthetic medium based assay. It is filed as functional. The following applies: CNCTC My 330/88, 336 h, time 14 day. The method, boiled down: (§1)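 M. avium was tested by the micromethod in Sula's semisynthetic medium. Compounds in DMSO at 1000 to 0.5 μmol/L. Incubation at 37 °C, read at 14 and 21 days. MIC is the lowest concentration giving >99% growth inhibition.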

Data set [3] deals with Mycobacterium avium. Description: Antitubercular activity against Mycobacterium avium CNCTC My 330/88 assessed as inhibition of bacterial growth measured after 21 days of incubation by Sulas semisynthetic medium based assay. The following applies: CNCTC My 330/88, 504 h, time 21 day. The class given is functional. The method, boiled down: as §1
The subject of data set [4] is Mycobacterium kansasii. Description: Antitubercular activity against Mycobacterium kansasii CNCTC My 235/80 assessed as inhibition of bacterial growth measured after 7 days of incubation by Sulas semisynthetic medium based assay. It is filed as functional. To be noted: CNCTC My 235/80, 168 h, time 7 day. The method, boiled down:
(§2)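 Micromethod in Sula's semisynthetic medium. MIC is the lowest concentration inhibiting >99% of the mycobacterial population. Isoniazid was the standard.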

Data set [5] has as its system Mycobacterium kansasii. Description: Antitubercular activity against Mycobacterium kansasii CNCTC My 235/80 assessed as inhibition of bacterial growth measured after 14 days of incubation by Sulas semisynthetic medium based assay. It is filed as functional. To be noted: CNCTC My 235/80, 336 h, time 14 day. The method, boiled down: as §2
In data set [6] the test system is Mycobacterium kansasii. Description: Antitubercular activity against Mycobacterium kansasii CNCTC My 235/80 assessed as inhibition of bacterial growth measured after 21 days of incubation by Sulas semisynthetic medium based assay. The class given is functional. To be noted: CNCTC My 235/80, 504 h, time 21 day. The essentials:
as §2

Data set [7] has as its system Mycobacterium tuberculosis. Description: Antimycobacterial activity against MDR clinical isolate Mycobacterium tuberculosis PRAHA 131 assessed as inhibition of mycobacterial growth measured after 14 to 21 days of incubation by Sulas semisynthetic medium based assay. It is filed as functional. To be noted: time 14-21 day. The essentials: (§3)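 Clinical MDR/XDR M. tuberculosis isolates were tested by the Sula's semisynthetic medium micromethod. Compounds in DMSO at 1000 to 0.5 μmol/L, in twofold-type steps. Incubation at 37 °C, read at 14 and 21 days. MIC99 is the lowest concentration inhibiting >99% of growth. Drug resistance or susceptibility of each isolate is to amikacin, clofazimine, gentamicin, ofloxacin, streptomycin and the others listed.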

The subject of data set [8] is Mycobacterium tuberculosis. Description: Antimycobacterial activity against XDR clinical isolate Mycobacterium tuberculosis PRAHA 131 assessed as inhibition of mycobacterial growth measured after 14 to 21 days of incubation by Sulas semisynthetic medium based assay. The class given is functional. The following applies: time 14-21 day. The method, boiled down: as §3

In data set [9] the test system is Mycobacterium tuberculosis. Description: Antimycobacterial activity against MDR clinical isolate Mycobacterium tuberculosis 234/2005 assessed as inhibition of mycobacterial growth measured after 14 to 21 days of incubation by Sulas semisynthetic medium based assay. It is filed as functional. The following applies: time 14-21 day. The essentials:
as §3

Data set [10] deals with Mycobacterium tuberculosis. As to the kind of experiment: Antimycobacterial activity against MDR clinical isolate Mycobacterium tuberculosis 7357/1998 assessed as inhibition of mycobacterial growth measured after 14 to 21 days of incubation by Sulas semisynthetic medium based assay. It is filed as functional. The following applies: time 14-21 day. The method, boiled down:
as §3

The test system of data set [11] is Mycobacterium tuberculosis. As to the kind of experiment: Antimycobacterial activity against MDR clinical isolate Mycobacterium tuberculosis 8666/2010 assessed as inhibition of mycobacterial growth measured after 14 to 21 days of incubation by Sulas semisynthetic medium based assay. The class given is functional. To be noted: time 14-21 day. The method, boiled down: as §3

A short description of data set [12]: Selectivity index, ratio of IC50 for cytotoxicity against human HepG2 cells by MTT assay to MIC99 for antitubercular activity against Mycobacterium tuberculosis CNCTC My 331/88 (H37Rv) assessed as inhibition of bacterial growth measured after 14 days of incubation. The following applies: time 14 day. It is filed as functional. The essentials:
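HepG2 cells, 15 × 10³/well, were attached overnight and exposed 24 h to serial dilutions (DMSO ≤1%). Read by MTT at 0.5 mg/mL for 1 h and 570 nm. IC50 from 4-parameter regression, three independent experiments in triplicate. SI is HepG2 IC50 divided by H37Rv MIC99.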
For orientation: Tetrazolium dyes change colour on reduction, which living cells bring about.

The test system of another data set is H9c2. Description: Cytotoxicity against rat H9c2 cells assessed as cell viability incubated for 72 hrs by MTT spectrophotometric analysis. The class given is functional, cell-based. The following applies: H9c2, 72 h. The essentials: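 HepG2 or rat H9c2 cells in DMEM with FBS, seeded at 10,000 cells/well. Treated 24 h later for 72 h, with 0.1% DMSO vehicle and 1% Triton X-100 as controls. MTT added (3 mg/mL solution) for 2 h at 37 °C, then cells lysed in isopropanol/0.1 M HCl/5% Triton X-100. Read at 570 nm minus 690 nm. Viability expressed as % of vehicle; IC50 derived where reached. At least four independent experiments.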

Data set [13] can be described thus: Aqueous solubility of compound incubated for 20 mins by UV-Visible spectrophotometric analysis. The following applies: buffer. The class given is physicochemical. The essentials:
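Solubility in ultrapure water containing 5% DMSO. Absorbance taken at each compound's λmax and compared with a six-point calibration made by serial dilution of a 50 μM standard, fitted by linear regression. Over-saturated solutions were sonicated at 37 °C for 10 min and centrifuged at 8000 RPM for 10 min. Supernatant absorbance was read, after dilution with 5% DMSO/water if above the calibration range.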

Data set [14] can be described thus: Half life in human liver microsomes at 3 uM incubated for 5 to 45 min in presence of NADPH by LC-MS analysis. It is filed as ADME, Microsome. The following applies: time 5-45 min.
A short description of data set [15]: Stability in human plasma assessed as compound remaining at 1 uM incubated for 15 to 120 mins by LC-MS analysis. It is filed as ADME, cell-free. To be noted: time 15-120 min, read-out: Stability. The method, boiled down:
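Stopped with acetonitrile containing internal standard and centrifuged at 12,000 rpm for 5 min at 4 °C. Supernatant analysed by LC-MS in positive mode. % remaining taken from compound/IS peak-area ratios at 120 versus 0 min.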

For a further data set, the system named is Staphylococcus aureus. Description: Antibacterial activity against methicilin-resistant Staphylococcus aureus C1923 assessed as inhibition of bacterial growth incubated for 24 to 48 hrs by microdilution broth method. The class given is functional, organism-based. The following applies: time 24-48 hrs. The method, boiled down:
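Clinical isolates, stored at −70 °C, were passaged twice on Mueller-Hinton agar. Broth microdilution in Mueller-Hinton broth, pH 7.4, with twofold serial dilutions. DMSO was at most 1% final. Inoculum 1.5 × 10⁸ CFU/mL suspension. MIC is 95% growth inhibition, read after 24 and 48 h at 36 °C.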
A general note: Dilution methods test growth across graded concentrations, often in twofold steps.

The next data set concerns Escherichia coli. As to the kind of experiment: Antibacterial activity against Escherichia coli A1235 assessed as inhibition of bacterial growth incubated for 24 to 48 hrs by microdilution broth method. To be noted: time 24-48 hrs. The class given is functional, organism-based. The method, boiled down: (§4)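 Clinical isolates kept at –70 °C and subcultured twice on Mueller-Hinton agar, using the second subculture. Broth microdilution in Mueller-Hinton broth at pH 7.4 with two-fold serial compound dilutions and DMSO ≤1% final. Inoculum was 10 μL of a 1.5 × 10⁸ CFU/mL suspension. Incubated at 36 °C ± 1 °C and read at 24 h and 48 h. MIC taken as 95% growth inhibition.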

In the next data set the test system is Klebsiella pneumoniae. Description: Antibacterial activity against ESBL negative Klebsiella pneumoniae C1950 assessed as inhibition of bacterial growth incubated for 24 to 48 hrs by microdilution broth method. To be noted: time 24-48 hrs. The class given is functional, organism-based. The method, boiled down: as §4

As for `O=c1[nH]c(N2CCOCC2)nc2ncn(Cc3ccc4ccccc4c3)c12`, the MIC99 was 4 µM (≈ 1.45 µg/mL) in data set [1]; > 500 µM in the data set with Mycobacterium avium [2]; > 500 µM in the data set on Mycobacterium avium [3]; 32 µM (≈ 11.6 µg/mL) in the data set on Mycobacterium kansasii [4]; 64 µM (≈ 23.1 µg/mL) with Mycobacterium kansasii [5]; 125 µM (≈ 45.2 µg/mL) in the data set with Mycobacterium kansasii [6]. For the same compound, the MIC99 in data set [7] is 32 µM (≈ 11.6 µg/mL); in data set [8] it was 32 µM (≈ 11.6 µg/mL); in data set [9] it was 16 µM (≈ 5.78 µg/mL); in [10], 32 µM (≈ 11.6 µg/mL); in data set [11], 32 µM (≈ 11.6 µg/mL). Also, in data set [12], the “Selectivity Index” value is given as 31.25. In addition, the IC50 in the data set with H9c2 was > 50 µM. In [13], this compound yielded a solubility at 20 min of 46.9 µM (≈ 16.9 µg/mL). In addition, the half-life at 3 µM in [14] is 110 min. In data set [15], the remaining at 1 µM was 96.6%. Further, the outcome in the data set on Staphylococcus aureus, in the data set with Escherichia coli and in the data set with Klebsiella pneumoniae was inactive.

Take `COc1nc(N2CCOCC2)nc2ncn(Cc3ccc4ccccc4c3)c12`: the MIC99 was 2 µM (≈ 0.751 µg/mL) in data set [1]; 250 µM (≈ 93.9 µg/mL) with Mycobacterium avium [2]; 500 µM (≈ 188 µg/mL) with Mycobacterium avium [3]; 16 µM (≈ 6.01 µg/mL) with Mycobacterium kansasii [4]; 32 µM (≈ 12 µg/mL) in the data set with Mycobacterium kansasii [5]; 64 µM (≈ 24 µg/mL) in the data set on Mycobacterium kansasii [6]. The MIC99 turned out to be 8 µM (≈ 3 µg/mL) in [7]; 16 µM (≈ 6.01 µg/mL) in data set [8]; 16 µM (≈ 6.01 µg/mL) in data set [9]; 16 µM (≈ 6.01 µg/mL) in data set [10]; 8 µM (≈ 3 µg/mL) in data set [11]. For the same compound, the “Selectivity Index” value in data set [12] is 32. The IC50 with H9c2 was > 50 µM. Moreover, the result with Staphylococcus aureus, in the data set with Escherichia coli and with Klebsiella pneumoniae was inactive.

As for `O=c1[nH]c(N2CCCCC2)nc2ncn(Cc3ccc4ccccc4c3)c12`, the MIC99 is 2 µM (≈ 0.719 µg/mL) in [1]; > 500 µM in the data set on Mycobacterium avium [2]; > 500 µM in the data set on Mycobacterium avium [3]; > 500 µM in the data set with Mycobacterium kansasii [4]; > 500 µM in the data set with Mycobacterium kansasii [5]; > 500 µM in the data set with Mycobacterium kansasii [6]. Further, the MIC99 in data set [7] came to 8 µM (≈ 2.88 µg/mL); in [8] it was 16 µM (≈ 5.75 µg/mL); in data set [9], 16 µM (≈ 5.75 µg/mL); in [10], 16 µM (≈ 5.75 µg/mL); in [11], 8 µM (≈ 2.88 µg/mL). For the same compound, in data set [12], the “Selectivity Index” value came out at 43.6. In the data set with H9c2, the IC50 was > 50 µM. In addition, the solubility at 20 min in data set [13] was found to be 8.4 µM (≈ 3.02 µg/mL). Moreover, in [14], the half-life at 3 µM came to 17.8 min. Further, the remaining at 1 µM in data set [15] is 96.7%. Further, the result with Staphylococcus aureus, in the data set on Escherichia coli and in the data set with Klebsiella pneumoniae was inactive.

Consider `O=c1[nH]c(N2CCSCC2)nc2ncn(Cc3ccc4ccccc4c3)c12`, for which the MIC99 in data set [1] was 2 µM (≈ 0.755 µg/mL); in the data set on Mycobacterium avium [2], > 500 µM; in the data set with Mycobacterium avium [3], > 500 µM; with Mycobacterium kansasii [4] it was 32 µM (≈ 12.1 µg/mL); in the data set with Mycobacterium kansasii [5] it was 64 µM (≈ 24.2 µg/mL); with Mycobacterium kansasii [6], 125 µM (≈ 47.2 µg/mL). Further, the MIC99 in [7] was determined as 8 µM (≈ 3.02 µg/mL); in data set [8], 16 µM (≈ 6.04 µg/mL); in [9] it was 16 µM (≈ 6.04 µg/mL); in [10], 16 µM (≈ 6.04 µg/mL); in data set [11], 8 µM (≈ 3.02 µg/mL). Further, the “Selectivity Index” value in data set [12] was determined as 16. Moreover, the IC50 with H9c2 was > 50 µM. The compound also had a solubility at 20 min in data set [13] of 9.3 µM (≈ 3.51 µg/mL). In addition, the half-life at 3 µM in data set [14] was 10.9 min. For the same compound, the remaining at 1 µM in data set [15] is 98.2%. The outcome in the data set with Staphylococcus aureus, in the data set with Escherichia coli and in the data set on Klebsiella pneumoniae was inactive.
